Measurements as given in paper PMC6045484 (ACS Omega, 2018).
In brackets after ≈: the same amount, converted by molar mass. Entries after “also recorded” stand apart in the source; their conditions may differ.

How the values were obtained:
[1] = test system: multidrug-resistant P. yoelii nigeriensis; assay: blood-schizontocidal activity against P. yoelii nigeriensis infection in mice; assay type: in vivo, Plasmodium yoelii nigeriensis; conditions: Swiss mice
In short: (§1)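 Swiss mice of either sex (about 15–20 g, same age), six per group, inoculated intraperitoneally on day 0 with 1 × 10^7 infected erythrocytes from a donor mouse. Oral test compound at 100, 50, 25 or 10 mg/kg, CQ diphosphate (10 mg/kg/day × 4) or vehicle started 4 h later, on D0 to D+3. Giemsa tail-blood smears on D+4 and D+7. Curative: parasites eliminated, no relapse, all mice surviving to D+60.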

[2] = test system: C. neoformans ATCC90113; assay: in vitro antifungal activity; assay type: cell-based, Cryptococcus neoformans; conditions: for IC50 / MFC / MIC: Cryptococcus neoformans; for IC50: ATCC90113, read-out: C. neoformans IC50; for MFC: ATCC90113, read-out: C. neoformans MFC; for MIC: ATCC90113, read-out: C. neoformans MIC
In short: (§2)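 Modified NCCLS broth method in Sabouraud dextrose. Inoculum set by OD630 to 1.5 × 10^3 CFU/mL. Test compound serially diluted in 20% DMSO/saline, duplicate wells, up to 20 μg/mL. Incubated 70–74 h at 35 °C; 530 nm read before and after. IC50 is 50% growth inhibition; MIC is no detectable growth. MFC from clear wells subcultured on agar. Amphotericin B control.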

[3] = test system: MRSA (ATCC33591); assay: in vitro antibacterial activity; assay type: cell-based, methicillin-resistant Staphylococcus aureus; conditions: for MIC: Staphylococcus aureus, ATCC33591|MRSA, read-out: MIC, MRSA
In short: (§3)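 Test compound serially diluted in 20% DMSO/saline and plated in duplicate, up to 20 μg/mL. Inoculum in cation-adjusted Mueller–Hinton broth, pH 7.3, set by OD630 to 5 × 10^5 CFU/mL. Incubated 16–20 h at 35 °C; 530 nm read before and after. IC50 is 50% growth inhibition; MIC is no detectable growth. MBC from clear wells subcultured on agar. Ciprofloxacin control.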

[4] = test system: C. albicans ATCC90028; assay: in vitro antifungal activity; assay type: cell-based, Candida albicans; conditions: for IC50 / MFC / MIC: Candida albicans; for IC50: ATCC90028, read-out: C. albicans IC50; for MFC: ATCC90028, read-out: C. albicans MFC; for MIC: ATCC90028, read-out: C. albicans MIC
In short: as §2

[5] = test system: P. berghei (sensitive strain); assay: blood-schizontocidal activity against P. berghei infection in mice; assay type: in vivo, Plasmodium berghei; conditions: Swiss mice
In short: as §1

[6] = test system: M. intracellulare (ATCC23068); assay: in vitro antibacterial activity, modified alamarBlue procedure; assay type: cell-based, Mycobacterium intracellulare; conditions: for IC50 / MBC / MIC: Mycobacterium intracellulare; for IC50: ATCC23068, read-out: IC50 (concentration that affords 50% growth inhibition), M. intracellulare; for MBC: ATCC23068, read-out: MBC (minimum bactericidal concentration), M. intracellulare; for MIC: ATCC23068, read-out: MIC, M. intracellulare
In short: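 Modified alamarBlue microplate method. Test compound serially diluted in 20% DMSO/saline, duplicate wells, up to 20 μg/mL. Inoculum 2.0 × 10^6 CFU/mL in Middlebrook 7H9 with OADC, pH 7.3, containing 5% alamarBlue. Incubated 70–74 h at 37 °C, 10% CO2; fluorescence 544ex/590em read before and after. MIC: no blue-to-pink change. MBC by subculturing blue wells on agar. Ciprofloxacin control.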

[7] = test system: L. donovani promastigotes; assay: in vitro antileishmanial activity, alamarBlue assay; assay type: cell-based, Leishmania donovani; conditions: Leishmania donovani, 48 h; for IC50: read-out: L. donovani IC50, promastigotes, 48 h; for IC90: read-out: L. donovani IC90, promastigotes, 48 h
[8] = test system: P. falciparum (W2); assay: in vitro antimalarial activity, plasmodial LDH; assay type: cell-based, Plasmodium falciparum; conditions: for P. falciparum (W2) IC50: CQ-resistant W2 strain, 72 h; for IC50: Plasmodium falciparum, W2, 72 h, read-out: P. falciparum (W2) IC50, CQ-resistant W2 strain, 72 h
In short: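 P. falciparum-infected erythrocytes (2% parasitemia, 2% hematocrit) in RPMI 1640 with 10% human serum and 60 μg/mL amikacin. Exposed to test compound dilutions for 72 h at 37 °C under 90% N2/5% O2/5% CO2. LDH measured with Malstat reagent (30 min, room temperature), then NBT/PES for 1 h in the dark, stopped with 5% acetic acid, read at 650 nm. IC50 from dose-response curves.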

[9] = test system: P. falciparum (D6); assay: in vitro antimalarial activity, plasmodial LDH; assay type: cell-based, Plasmodium falciparum; conditions: for IC50: Plasmodium falciparum, D6, 72 h, read-out: P. falciparum (D6) IC50
[10] = test system: SA (ATCC29213); assay: in vitro antibacterial activity; assay type: cell-based; conditions: Staphylococcus aureus; for IC50: ATCC29213, read-out: IC50 (concentration that affords 50% growth inhibition), SA; for MBC: ATCC29213, read-out: MBC (minimum bactericidal concentration), SA; for MIC: ATCC29213, read-out: MIC, SA
In short: as §3

[11] = test system: SK-MEL, KB, BT-549, SK-OV-3, VERO and LLC-PK1 cells; assay: cytotoxicity, neutral red uptake assay; assay type: cell-based, mammalian; conditions: highest test concentration 4760 ng/mL
In short: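 Cells seeded at 25 000/well and allowed 24 h to reach confluence. Test compound was then added and incubated 48 h. Viable cells were counted by a modified neutral red uptake method. The panel was four human cancer lines and two noncancerous mammalian kidney lines. Doxorubicin served as positive control and DMSO as negative control.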

[12] = test system: A. fumigatus ATCC 90906; assay: in vitro antifungal activity; assay type: cell-based, Aspergillus fumigatus; conditions: for IC50 / MFC / MIC: Aspergillus fumigatus; for IC50: ATCC90906, read-out: A. fumigatus IC50; for MFC: ATCC90906, read-out: A. fumigatus MFC; for MIC: ATCC90906, read-out: A. fumigatus MIC
In short: as §2

[13] = test system: C. krusei ATCC6258; assay: in vitro antifungal activity; assay type: cell-based, Candida krusei
In short: as §2

[14] = test system: C. glabrata ATCC90030; assay: in vitro antifungal activity; assay type: cell-based, Candida glabrata
In short: as §2

[15] = methicillin-resistant S. aureus, highest test concentration 20 μg/mL
[16] = highest test concentration 20 μg/mL

CCCCCCOc1c(OC)cc(NC(C)CCCN)c2nc(C(C)(C)C)ccc12 (stereo not drawn) [compound 47, N^4-(2-tert-Butyl-5-(hexyloxy)-6-methoxyquinolin-8-yl)pentane-1,4-diamine]
P. yoelii nigeriensis blood-schizontocidal activity (mice cured/treated) ([1]; 25 mg/kg/day × 4, oral): inactive (0/6) | P. yoelii nigeriensis blood-schizontocidal activity (mice cured/treated) ([1]; 50 mg/kg/day × 4, oral): cured 100% mice; also recorded: curative (6/6) | P. yoelii nigeriensis blood-schizontocidal activity (mice cured/treated) ([1]; 100 mg/kg/day × 4, oral): curative (6/6) | IC50 [2]: 2.97 µg/mL (≈ 7.15 µM) | MFC [2]: 5 µg/mL (≈ 12 µM) | MIC [2]: 5 µg/mL (≈ 12 µM) | MIC [3]: 5 µg/mL (≈ 12 µM) | IC50 [4]: 15.4 µg/mL (≈ 37.2 µM) | MFC [4]: 20 µg/mL (≈ 48.1 µM) | MIC [4]: 20 µg/mL (≈ 48.1 µM) | P. berghei blood-schizontocidal activity (mice cured/treated) ([5]; 10 mg/kg/day × 4, oral): active (5/6) | P. berghei blood-schizontocidal activity (mice cured/treated) ([5]; 25 mg/kg/day × 4, oral): curative (6/6) | P. berghei blood-schizontocidal activity (mice cured/treated) ([5]; 50 mg/kg/day × 4, oral): curative (6/6) | P. berghei blood-schizontocidal activity (mice cured/treated) ([5]; 100 mg/kg/day × 4, oral): curative (6/6) | IC50 [6]: 6.3 µg/mL (≈ 15.2 µM) | MBC [6]: 10 µg/mL (≈ 24.1 µM) | MIC [6]: 10 µg/mL (≈ 24.1 µM) | IC50 [7]: 4.6 µg/mL (≈ 11.1 µM) | IC90 [7]: > 40 µg/mL | P. falciparum (W2) IC50 [8]: 0.04 µg/mL | IC50 [8]: 0.042 µg/mL (≈ 0.101 µM) | IC50 [9]: 0.042 µg/mL (≈ 0.101 µM) | IC50 [10]: 2.77 µg/mL (≈ 6.66 µM) | MBC [10]: 5 µg/mL (≈ 12 µM) | MIC [10]: 5 µg/mL (≈ 12 µM) | cytotoxicity CTX [11]: NC (NC, not cytotoxic up to 4760 ng/mL (4.76 μg/mL)) | IC50 [12]: > 20 µg/mL | MFC [12]: > 20 µg/mL | MIC [12]: > 20 µg/mL

CCCCCCCCOc1c(OC)cc(NC(C)CCCN)c2nc(C(C)(C)C)ccc12 (stereo not drawn) [compound 49, N^4-(2-tert-Butyl-6-methoxy-5-(octyloxy)quinolin-8-yl)pentane-1,4-diamine]
P. yoelii nigeriensis blood-schizontocidal activity (mice cured/treated) ([1]; 25 mg/kg/day × 4, oral): inactive (0/6) | P. yoelii nigeriensis blood-schizontocidal activity (mice cured/treated) ([1]; 50 mg/kg/day × 4, oral): active (3/6) | P. yoelii nigeriensis blood-schizontocidal activity (mice cured/treated) ([1]; 100 mg/kg/day × 4, oral): active (4/6) | IC50 [2]: 2.15 µg/mL (≈ 4.85 µM) | MFC [2]: 5 µg/mL (≈ 11.3 µM) | MIC [2]: 5 µg/mL (≈ 11.3 µM) | MIC [3]: 5 µg/mL (≈ 11.3 µM) | IC50 [4]: 7.44 µg/mL (≈ 16.8 µM) | MFC [4]: 10 µg/mL (≈ 22.5 µM) | MIC [4]: 10 µg/mL (≈ 22.5 µM) | P. berghei blood-schizontocidal activity (mice cured/treated) ([5]; 10 mg/kg/day × 4, oral): active (4/6) | P. berghei blood-schizontocidal activity (mice cured/treated) ([5]; 25 mg/kg/day × 4, oral): curative (6/6) | P. berghei blood-schizontocidal activity (mice cured/treated) ([5]; 50 mg/kg/day × 4, oral): curative (6/6) | P. berghei blood-schizontocidal activity (mice cured/treated) ([5]; 100 mg/kg/day × 4, oral): curative (6/6) | IC50 [6]: 7.43 µg/mL (≈ 16.7 µM) | MBC [6]: 20 µg/mL (≈ 45.1 µM) | MIC [6]: 10 µg/mL (≈ 22.5 µM) | IC50 [7]: 5.2 µg/mL (≈ 11.7 µM) | IC90 [7]: > 40 µg/mL | IC50 [8]: 0.04 µg/mL (≈ 0.0902 µM) | IC50 [9]: 0.053 µg/mL (≈ 0.119 µM) | IC50 [10]: 3.4 µg/mL (≈ 7.66 µM) | MBC [10]: 10 µg/mL (≈ 22.5 µM) | MIC [10]: 5 µg/mL (≈ 11.3 µM) | cytotoxicity CTX [11]: NC (NC, not cytotoxic up to 4760 ng/mL (4.76 μg/mL)) | IC50 [12]: > 20 µg/mL | MFC [12]: > 20 µg/mL | MIC [12]: > 20 µg/mL

CCCCCCCCOc1c(OC)cc(NC(C)CCCNC(=O)C(N)CCCCN)c2nc(C(C)(C)C)ccc12 (stereo not drawn) [compound 117, 2,6-Diamino-N-(4-(2-tert-butyl-6-methoxy-5-(octyloxy)quinolin-8-lamino)pentyl)-hexanamide]
C. neoformans IC50 [2]: 11.92 µg/mL | C. neoformans MFC [2]: >20 µg/mL | C. neoformans MIC [2]: >20 µg/mL | IC50 (concentration that affords 50% growth inhibition), MRSA [3, 15]: NA (NA, no activity at the highest test concentration of 20 μg/mL) | MBC (minimum bactericidal concentration), MRSA [3, 15]: NA (NA, no activity at the highest test concentration of 20 μg/mL) | MIC, MRSA [3, 15]: NA (NA, no activity at the highest test concentration of 20 μg/mL) | C. albicans IC50 [4]: NA (NA, no activity at the highest test concentration of 20 μg/mL) | C. albicans MFC [4]: NA (NA, no activity at the highest test concentration of 20 μg/mL) | C. albicans MIC [4]: NA (NA, no activity at the highest test concentration of 20 μg/mL) | IC50 (concentration that affords 50% growth inhibition), M. intracellulare [6, 16]: NA (NA, no activity at the highest test concentration of 20 μg/mL) | MBC (minimum bactericidal concentration), M. intracellulare [6, 16]: NA (NA, no activity at the highest test concentration of 20 μg/mL) | MIC, M. intracellulare [6, 16]: NA (NA, no activity at the highest test concentration of 20 μg/mL) | C. krusei IC50 [13]: NA (NA, no activity at the highest test concentration of 20 μg/mL) | C. krusei MFC [13]: NA (NA, no activity at the highest test concentration of 20 μg/mL) | C. krusei MIC [13]: NA (NA, no activity at the highest test concentration of 20 μg/mL) | C. glabrata IC50 [14]: NA (NA, no activity at the highest test concentration of 20 μg/mL) | C. glabrata MFC [14]: NA (NA, no activity at the highest test concentration of 20 μg/mL) | C. glabrata MIC [14]: NA (NA, no activity at the highest test concentration of 20 μg/mL) | P. falciparum (W2) IC50 [8]: NA (NA, not active) | P. falciparum (D6) IC50 ([9]; CQ-sensitive D6 strain, 72 h): NA (NA, not active) | IC50 (concentration that affords 50% growth inhibition), SA [10, 16]: NA (NA, no activity at the highest test concentration of 20 μg/mL) | MBC (minimum bactericidal concentration), SA [10, 16]: NA (NA, no activity at the highest test concentration of 20 μg/mL) | MIC, SA [10, 16]: NA (NA, no activity at the highest test concentration of 20 μg/mL) | cytotoxicity CTX [11]: NC (NC, not cytotoxic up to 4760 ng/mL (4.76 μg/mL)) | A. fumigatus IC50 [12]: NA (NA, no activity at the highest test concentration of 20 μg/mL) | A. fumigatus MFC [12]: NA (NA, no activity at the highest test concentration of 20 μg/mL) | A. fumigatus MIC [12]: NA (NA, no activity at the highest test concentration of 20 μg/mL)
